The values that follow come from ChEMBL document CHEMBL3352378, “Novel carbazole inhibits phospho-STAT3 through induction of protein-tyrosine phosphatase PTPN6” (J Med Chem, 2014).

The target in test [1] is Signal transducer and activator of transcription 3 (Homo sapiens) (UniProt P40763). Kind of test: Inhibition of STAT3C-mediated transcription in human Hs578T cells at 1 uM after 24 hrs by luciferase reporter gene assay. The test is classed as cell-based. As to conditions: Hs-578T. In a few lines: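 HS578T cells co-transfected with a constitutively active STAT3 (STAT3C) expression vector and the APRE-Luc reporter. Treated at 1 μM for 24 h, with JAK2 inhibitor AZD1480 for comparison. Luciferase measured; mean ± SD of triplicates.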
(In general: In a reporter assay the amount or activity of a reporter protein is the signal.)

Test [2] has the same target. As to the kind of experiment: Inhibition of STAT3 in human Hs578T cells assessed as reduction of IL-6 induced transactivation incubated for 1 hr prior to IL-6 challenge measured after 2 hrs by luciferase reporter gene assay. The test is classed as cell-based. As to conditions: Hs-578T. The method in brief: (§1)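 Cells transfected with the APRE-Luc STAT3-responsive reporter. Pretreated 1 h with increasing concentrations, then given 5 ng/mL IL-6: 2 h for HS578T, 16 h for MCF7. Luciferase read afterwards; relative activity as mean ± SD of triplicates.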

Test [3] has the same target. As to the kind of experiment: Inhibition of STAT3 in human MCF7 cells assessed as reduction of IL-6 induced transactivation incubated for 1 hr prior to IL-6 challenge measured after 16 hrs by luciferase reporter gene assay. The format is cell-based. The method in brief: as §1
The target is the same in test [4]. As to the kind of experiment: Inhibition of STAT3 in human Hs578T cells assessed as reduction of IL-6 induced STAT3 phosphorylation at Y705 incubated for 2 hrs prior to IL-6 challenge measured after 30 mins by Western blotting analysis. As to conditions: Hs-578T. The format is cell-based. The method in brief:
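Cells pretreated with compound for 2 h, then stimulated with IL-6 at 5 ng/mL for 30 min. Lysates immunoblotted for phospho-STAT3 (Y705), with β-actin as loading control.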
In general terms: In western blotting, separated proteins are transferred to a membrane and probed.

The target is the same in test [5]. As to the kind of experiment: Inhibition of STAT3 in human SUM149PT cells assessed as reduction of IL-6 induced STAT3 phosphorylation at Y705 incubated for 2 hrs prior to IL-6 challenge measured after 30 mins by Western blotting analysis. The format is cell-based.
The test system of another test is SUM1315MO2. As to the kind of experiment: Cytotoxicity against human SUM1315MO2 cells after 72 hrs by MTT assay. The format is functional, cell-based. In a few lines: (§2)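 Cells exposed to increasing concentrations for about 72 h, and viability read by MTT. EC50 fitted with CompuSyn. Two independent experiments, each in triplicate, mean ± SEM. Compound stocks 10 mM in DMSO.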

A further test relates to SUM149PT. As to the kind of experiment: Cytotoxicity against human SUM149PT cells after 72 hrs by MTT assay. The test is classed as functional, cell-based. The method in brief:
as §2

In the next test the test system is MDA-MB-453. As to the kind of experiment: Cytotoxicity against human MDA-MB-453 cells after 72 hrs by MTT assay. The format is functional, cell-based. The method in brief:
as §2
Background: Tetrazolium dyes change colour on reduction, which living cells bring about.

In another test the test system is MDA-MB-231. Kind of test: Cytotoxicity against human MDA-MB-231 cells after 72 hrs by MTT assay. The test is classed as functional, cell-based. The method in brief: as §2
The test system of the next test is Hs-578T. As to the kind of experiment: Cytotoxicity against human Hs578T cells after 72 hrs by MTT assay. The test is classed as functional, cell-based. In a few lines: as §2
The next test has as its system MDA-MB-436. As to the kind of experiment: Cytotoxicity against human MDA-MB-436 cells after 72 hrs by MTT assay. The test is classed as functional, cell-based. In a few lines:
as §2

The test system of another test is BT-549. Kind of test: Cytotoxicity against human BT549 cells after 72 hrs by MTT assay. The format is functional, cell-based. The method in brief: as §2
For the next test, the system named is MDA-MB-468. Kind of test: Cytotoxicity against human MDA-MB-468 cells after 72 hrs by MTT assay. The test is classed as functional, cell-based. The method in brief:
as §2

In a further test the test system is HCC1937. As to the kind of experiment: Cytotoxicity against human HCC1937 cells after 72 hrs by MTT assay. The format is functional, cell-based. The method in brief: as §2
For another test, the system named is A-431. Kind of test: Cytotoxicity against human A431 cells after 72 hrs by MTT assay. The test is classed as functional. As to conditions: A-431, 72 h. In a few lines:
as §2

The next test concerns A549. As to the kind of experiment: Cytotoxicity against human A549 cells after 72 hrs by MTT assay. The test is classed as functional. As to conditions: A549, 72 h. The method in brief: as §2
Test [6] is described as follows: Cytotoxicity against human PC3 cells after 72 hrs by MTT assay. The note with it: PC-3, 72 h. The format is functional. The method in brief: as §2
Test [7] has as its target Signal transducer and activator of transcription 3 (Homo sapiens) (UniProt P40763). Kind of test: Inhibition of STAT3 in human Hs578T cells assessed as reduction of STAT3 phosphorylation at Y705 after 24 hrs by Western blotting analysis. The note with it: Hs-578T. The test is classed as cell-based. The method in brief: (§3)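 HS578T and SUM149PT cells given increasing concentrations for 24 h. Lysates immunoblotted with the indicated antibodies, β-actin as loading control.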

Test [8] has the same target. Kind of test: Inhibition of STAT3 in human SUM149PT cells assessed as reduction of STAT3 phosphorylation at Y705 after 24 hrs by Western blotting analysis. The test is classed as cell-based. The method in brief: as §3
For test [9] the target is unchanged. Kind of test: Inhibition of STAT3 in human Hs578T cells assessed as reduction of cyclin D1 level at 0.3 to 3 uM after 24 hrs by Western blotting analysis. The format is cell-based. The note with it: Hs-578T. In a few lines: as §3
Test [10] has the same target. Kind of test: Inhibition of STAT3 in human SUM149PT cells assessed as reduction of cyclin D1 level at 0.3 to 3 uM after 24 hrs by Western blotting analysis. The format is cell-based. In a few lines:
as §3

Active and inactive are the calls of the source. The rule behind the calls is not given here.

Chain of Signal transducer and activator of transcription 3 (Homo sapiens) (P40763 whole entry): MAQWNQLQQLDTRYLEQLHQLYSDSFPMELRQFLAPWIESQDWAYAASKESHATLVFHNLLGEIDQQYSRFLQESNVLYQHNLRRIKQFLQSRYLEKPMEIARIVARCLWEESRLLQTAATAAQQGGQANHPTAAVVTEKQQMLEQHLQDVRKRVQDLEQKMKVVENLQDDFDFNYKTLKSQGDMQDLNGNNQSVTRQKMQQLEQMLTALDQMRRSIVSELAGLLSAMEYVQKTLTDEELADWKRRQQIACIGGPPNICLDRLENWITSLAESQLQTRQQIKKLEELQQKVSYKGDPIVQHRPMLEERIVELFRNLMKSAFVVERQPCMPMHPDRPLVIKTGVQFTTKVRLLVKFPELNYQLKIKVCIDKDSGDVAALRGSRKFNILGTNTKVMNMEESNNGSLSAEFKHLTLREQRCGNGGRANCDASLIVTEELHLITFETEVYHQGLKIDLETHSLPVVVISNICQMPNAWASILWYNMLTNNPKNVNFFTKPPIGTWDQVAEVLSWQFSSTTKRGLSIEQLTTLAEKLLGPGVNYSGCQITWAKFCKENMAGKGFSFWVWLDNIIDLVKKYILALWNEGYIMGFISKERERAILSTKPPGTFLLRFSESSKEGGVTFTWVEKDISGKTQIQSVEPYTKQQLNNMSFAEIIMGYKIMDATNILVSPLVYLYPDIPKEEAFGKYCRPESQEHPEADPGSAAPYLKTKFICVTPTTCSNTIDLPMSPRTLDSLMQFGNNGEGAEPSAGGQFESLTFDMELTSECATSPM

Turning to `Cc1c(OS(=O)(=O)c2cccc3c(N(C)C)cccc23)ccc2c1[nH]c1cc(O)ccc12`, the inhibition entry in test [1], in [3], in test [9] and in [10] was “Active” throughout. Besides, the inhibition result in [2], in test [4], in test [5], in [7] and in [8] was “Dose-dependent effect” throughout. Also, the outcome in the test on SUM1315MO2, with SUM149PT, with MDA-MB-453, in the test with MDA-MB-231, in the test with Hs-578T and in the test on MDA-MB-436 was Active. In addition, the outcome in the test with BT-549, in the test with MDA-MB-468 and in the test on HCC1937 was Active. For the same molecule, the results for the GI50 (with A-431; with A549; in [6]) were 160 nM, 2500 nM and 3000 nM, respectively.
